The structures appear in SMILES notation.

Experiment [1] is filed under the species Rattus norvegicus. Nature of the experiment: Separation of antifertility from estrogenic activity in rats was measured. In kind it is functional.
Experiment [2] is filed under the species Rattus norvegicus. Put plainly: Antifertility activity measured as minimum protective dose for prevention of pregnancy in rats. More on the design: unit not given here. In kind it is functional. In outline: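 Oral dosing in adult cycling female rats selected in the proestrous phase, 10 animals per dose, with treatment starting on the day of proestrus.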

Experiment [3] deals with Estrogen receptor (Rattus norvegicus) (UniProt P06211+Q62986).

`CCC(C)[Si](C)(C)C#C[C@]1(O)CC[C@H]2[C@@H]3CCc4cc(O)ccc4[C@H]3CC[C@@]21C` (stereo partly specified) showed a Separation in experiment [1] of 15. Moreover, in experiment [2], the Antifertility potency was determined as 300. The molecule also yielded an Estrogenic potency in experiment [3] of 20.

In experiment [2], `C[C@]12CC[C@@H]3c4ccc(O)cc4CC[C@H]3[C@@H]1CC[C@@]2(O)C#C[Si](c1ccccc1)(c1ccccc1)c1ccccc1` came in with an Antifertility potency of 0. This molecule also had an Estrogenic potency in experiment [3] of 0.5.

`CC[Si](C#C[C@]1(O)CC[C@H]2[C@@H]3CCc4cc(O)ccc4[C@H]3CC[C@@]21C)(CC)CC` gave a Separation in experiment [1] of 16. The molecule also gave an Antifertility potency in experiment [2] of 600. Further, the Estrogenic potency in experiment [3] was found to be 37.

`CC(C)(C)C#C[C@]1(O)CC[C@H]2[C@@H]3CCc4cc(O)ccc4[C@H]3CC[C@@]21C` came in with a Separation in experiment [1] of 14. Also, the Antifertility potency in experiment [2] is listed as 1. The molecule also had an Estrogenic potency in experiment [3] of 0.07.

`CC(C)(C)[Si](C)(C)C#C[C@]1(O)CC[C@H]2[C@@H]3CCc4cc(O)ccc4[C@H]3CC[C@@]21C`: in experiment [1], the Separation was found to be 30. In experiment [2], this molecule gave an Antifertility potency of 600. In experiment [3], this molecule yielded an Estrogenic potency of 20.

In experiment [1], `C[C@]12CC[C@@H]3c4ccc(O)cc4CC[C@H]3[C@@H]1CC[C@@]2(O)C#C[Si](C)(C)C` registered a Separation of 4.7. The same molecule displayed an Antifertility potency in experiment [2] of 33. The Estrogenic potency in experiment [3] was 7.

In turn, `C=C([C@]1(O)CC[C@H]2[C@@H]3CCc4cc(O)ccc4[C@H]3CC[C@@]21C)[Si](CC)(CC)CC` came in with a Separation in experiment [1] of 8. Also, the Antifertility potency in experiment [2] is 4. In experiment [3], this molecule yielded an Estrogenic potency of 0.5.

For `CCCCCC[Si](C#C[C@]1(O)CC[C@H]2[C@@H]3CCc4cc(O)ccc4[C@H]3CC[C@@]21C)(CC)CC`, the Separation in experiment [1] turned out to be 3. This molecule returned an Antifertility potency in experiment [2] of 15. In addition, in experiment [3], the Estrogenic potency came to 5.2.

Consider `C#C[C@]1(O)CC[C@H]2[C@@H]3CCc4cc(O)ccc4[C@H]3CC[C@@]21C` [ETHINYL ESTRADIOL], for which the Antifertility potency in experiment [2] is 100.

In turn, `C[C@]12CC[C@@H]3c4ccc(O)cc4CC[C@H]3[C@@H]1CC[C@@]2(O)C#C[Si](C)(C)Cc1ccccc1` registered a Separation in experiment [1] of 25. The same molecule yielded an Antifertility potency in experiment [2] of 300. The molecule further registered an Estrogenic potency in experiment [3] of 12.

For `C=C([C@]1(O)CC[C@H]2[C@@H]3CCc4cc(O)ccc4[C@H]3CC[C@@]21C)[Si](C)(C)C`, the Separation in experiment [1] turned out to be 5. In addition, in experiment [2], the Antifertility potency is 2. In addition, the Estrogenic potency in experiment [3] worked out at 0.4.

In turn, `CC[Si](C#C[C@]1(O)CC[C@H]2[C@@H]3CCc4cc(OC(C)=O)ccc4[C@H]3CC[C@@]21C)(CC)CC` had an Antifertility potency in experiment [2] of 600. In experiment [3], the Estrogenic potency was 34.

In turn, `C[C@]12CC[C@@H]3c4ccc(O)cc4CC[C@H]3[C@@H]1CC[C@@]2(O)/C=C\[Si](C)(C)C` showed a Separation in experiment [1] of 10. Also, the Antifertility potency in experiment [2] is recorded as 5. The molecule further yielded an Estrogenic potency in experiment [3] of 0.5.

In the case of `C[C@]12CC[C@@H]3c4ccc(O)cc4CC[C@H]3[C@@H]1CC[C@@]2(O)C#C[Si](C)(CCl)CCl`, in experiment [1], the Separation was determined as 4. In experiment [2], this molecule gave an Antifertility potency of 150. In experiment [3], this molecule returned an Estrogenic potency of 39.

In experiment [1], `CC[SiH](C#C[C@]1(O)CC[C@H]2[C@@H]3CCc4cc(O)ccc4[C@H]3CC[C@@]21C)CC` had a Separation of 21. In experiment [2], this molecule showed an Antifertility potency of 600. The same molecule yielded an Estrogenic potency in experiment [3] of 29.

For the molecule `CCCC[Si](C#C[C@]1(O)CC[C@H]2[C@@H]3CCc4cc(O)cc(C(C)=O)c4[C@H]3CC[C@@]21C)(CCCC)CCCC`, the Antifertility potency in experiment [2] is 0. In addition, in experiment [3], the Estrogenic potency amounted to 4.

As for `CCC(C)[Si](C#C[C@]1(O)CC[C@H]2[C@@H]3CCc4cc(O)ccc4[C@H]3CC[C@@]21C)(CC)CC` (stereo partly specified), in experiment [1], the Separation is 5. The same molecule registered an Antifertility potency in experiment [2] of 300. The same molecule came in with an Estrogenic potency in experiment [3] of 57.

As for `C[C@]12CC[C@@H]3c4ccc(O)cc4CC[C@H]3[C@@H]1CC[C@@]2(O)C#C[Si](C)(C)CCCCl`, the Separation in experiment [1] came out at 8. This molecule yielded an Antifertility potency in experiment [2] of 200. In experiment [3], this molecule returned an Estrogenic potency of 25.

On to `CC[Si](/C=C\[C@]1(O)CC[C@H]2[C@@H]3CCc4cc(O)ccc4[C@H]3CC[C@@]21C)(CC)CC`, for which the Separation in experiment [1] is on record as 20. Further, the Antifertility potency in experiment [2] worked out at 10. For the same molecule, in experiment [3], the Estrogenic potency turned out to be 0.5.

`CC(Cl)[Si](C)(C)C#C[C@]1(O)CC[C@H]2[C@@H]3CCc4cc(O)ccc4[C@H]3CC[C@@]21C` (stereo partly specified) yielded a Separation in experiment [1] of 7. In experiment [2], this molecule came in with an Antifertility potency of 300. Moreover, the Estrogenic potency in experiment [3] came out at 45.

Consider `CC[Si](C#C[C@]1(O)CC[C@H]2[C@@H]3CCc4cc(O)ccc4[C@H]3CC[C@@]21C)(CC)C(C)(C)C`, for which the Separation in experiment [1] is listed as 10. The molecule further registered an Antifertility potency in experiment [2] of 300. In experiment [3], this molecule showed an Estrogenic potency of 31.

For `CCCC(=O)Oc1ccc2c(c1)CC[C@@H]1[C@@H]2CC[C@@]2(C)[C@H]1CC[C@@]2(O)C#C[Si](CC)(CC)CC`, in experiment [2], the Antifertility potency is listed as 300. In addition, in experiment [3], the Estrogenic potency was found to be 35.

In experiment [2], `C[C@]12CC[C@@H]3c4ccc(O)cc4CC[C@H]3[C@@H]1CC[C@@]2(O)/C=C/[Si](C)(C)C` came in with an Antifertility potency of 0. Besides, the Estrogenic potency in experiment [3] is 0.2.

Molecule `CCC[Si](C=C[C@]1(O)CC[C@H]2[C@@H]3CCc4cc(O)ccc4[C@H]3CC[C@@]21C)(CCC)CCC` came in with an Antifertility potency in experiment [2] of 0. For the same molecule, the Estrogenic potency in experiment [3] was 0.05.

Turning to `C[C@]12CC[C@@H]3c4ccc(O)cc4CC[C@H]3[C@@H]1CC[C@@]2(O)C#C[Si](C)(C)CCC#N`, the Separation in experiment [1] stood at 8. In experiment [2], this molecule came in with an Antifertility potency of 300. The molecule further yielded an Estrogenic potency in experiment [3] of 37.

In turn, `CC[Si](C#C[C@]1(O)CC[C@H]2[C@@H]3CCc4cc(OC5CCCC5)ccc4[C@H]3CC[C@@]21C)(CC)CC` gave an Antifertility potency in experiment [2] of 300. The molecule further had an Estrogenic potency in experiment [3] of 24.

For the molecule `C=CC[Si](C)(C)C#C[C@]1(O)CC[C@H]2[C@@H]3CCc4cc(O)ccc4[C@H]3CC[C@@]21C`, the Separation in experiment [1] stood at 10. In experiment [2], this molecule had an Antifertility potency of 250. In experiment [3], this molecule gave an Estrogenic potency of 24.

As to `CC(C)[Si](C)(C)C#C[C@]1(O)CC[C@H]2[C@@H]3CCc4cc(O)ccc4[C@H]3CC[C@@]21C`, in experiment [1], the Separation is listed as 20. The molecule further registered an Antifertility potency in experiment [2] of 300. The molecule also gave an Estrogenic potency in experiment [3] of 15.

Turning to `CCCC(=O)Oc1ccc2c(c1)CC[C@@H]1[C@@H]2CC[C@@]2(C)[C@H]1CC[C@]2(C#C[Si](CC)(CC)CC)OC(=O)CCC`, the Antifertility potency in experiment [2] was 40. Besides, the Estrogenic potency in experiment [3] was found to be 4.

`CC[Si](/C=C/[C@]1(O)CC[C@H]2[C@@H]3CCc4cc(O)ccc4[C@H]3CC[C@@]21C)(CC)CC`: the Separation in experiment [1] is given as 30. The molecule also gave an Antifertility potency in experiment [2] of 1.31. In experiment [3], this molecule showed an Estrogenic potency of 0.04.

Take `CCC[Si](C)(C)C#C[C@]1(O)CC[C@H]2[C@@H]3CCc4cc(O)ccc4[C@H]3CC[C@@]21C`: the Separation in experiment [1] is given as 14. This molecule also gave an Antifertility potency in experiment [2] of 300. The Estrogenic potency in experiment [3] is 22.

`CCC[Si](C#C[C@]1(O)CC[C@H]2[C@@H]3CCc4cc(O)ccc4[C@H]3CC[C@@]21C)(CC)CC` returned a Separation in experiment [1] of 8. In experiment [2], this molecule yielded an Antifertility potency of 300. In experiment [3], this molecule had an Estrogenic potency of 39.

In the case of `C[C@]12CC[C@@H]3c4ccc(O)cc4CC[C@H]3[C@@H]1CC[C@@]2(O)C#C[Si](C)(C)c1ccccc1`, in experiment [1], the Separation stood at 4.7. This molecule yielded an Antifertility potency in experiment [2] of 33. For the same molecule, in experiment [3], the Estrogenic potency was found to be 7.

In turn, `CC[Si](O)(C#C[C@]1(O)CC[C@H]2[C@@H]3CCc4cc(O)ccc4[C@H]3CC[C@@]21C)CC` displayed a Separation in experiment [1] of 27. The molecule also displayed an Antifertility potency in experiment [2] of 300. In experiment [3], this molecule returned an Estrogenic potency of 11.

The molecule `C#C[Si](C#C[C@]1(O)CC[C@H]2[C@@H]3CCc4cc(O)ccc4[C@H]3CC[C@@]21C)(CC)CC` gave a Separation in experiment [1] of 16. The Antifertility potency in experiment [2] came to 600. This molecule yielded an Estrogenic potency in experiment [3] of 37.

`CC[Si]1(C#C[C@]2(O)CC[C@H]3[C@@H]4CCc5cc(O)ccc5[C@H]4CC[C@@]32C)CCCCC1` yielded a Separation in experiment [1] of 2.4. This molecule also came in with an Antifertility potency in experiment [2] of 200. Moreover, in experiment [3], the Estrogenic potency is 85.

Take `CC[Si](C#C[C@]1(O)CC[C@H]2[C@@H]3CCc4cc(O)ccc4[C@H]3CC[C@@]21C)(CC)C(C)C`: in experiment [1], the Separation was found to be 10. The molecule also displayed an Antifertility potency in experiment [2] of 300. This molecule registered an Estrogenic potency in experiment [3] of 30.

Turning to `CC[Si](C#C[C@]1(O)CC[C@H]2[C@@H]3CCc4cc(O)ccc4[C@H]3CC[C@@]21C)(C#C[C@]1(O)CC[C@H]2[C@@H]3CCc4cc(O)ccc4[C@H]3CC[C@@]21C)CC`, in experiment [2], the Antifertility potency was determined as 0. This molecule also registered an Estrogenic potency in experiment [3] of 8.

Turning to `CC[Si](C#C[C@]1(OC(=O)n2ccnc2)CC[C@H]2[C@@H]3CCc4cc(OC)ccc4[C@H]3CC[C@@]21C)(CC)CC`, in experiment [3], the Estrogenic potency came out at 3.

Molecule `CCCC[Si](C#C[C@]1(O)CC[C@H]2[C@@H]3CCc4cc(O)ccc4[C@H]3CC[C@@]21C)(CCCC)CCCC` gave an Antifertility potency in experiment [2] of 0. For the same molecule, the Estrogenic potency in experiment [3] amounted to 2.5.

The values are drawn from ChEMBL document CHEMBL1123923, “Steroidal silicon side-chain analogues as potential antifertility agents” (1987).
